{"source": "ChEMBL document CHEMBL4689842", "about": "“EUbOPEN Chemogenomics Library wave 1” (2021)", "system": "U2OS", "assay": "Multiplex assay against U2OS", "type": "toxicity, cell-based", "conditions": "human", "method_in_brief": "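With compound added, live cells were imaged on a CQ1 microscope at 37°C and 5% CO2; staining with Hoechst33342, BioTracker Green Microtubule Cytoskeleton Dye, MitoTracker Red and Annexin V Alexa Fluor 680 had been done at seeding. The CellPathfinder machine-learning gating scheme split cells into Hoechst high-intensity objects or normal cells, normal cells into healthy, pyknosed or fragmented nuclei, and pyknosed cells into mitotic or apoptotic. The tubulin, mitochondrial-mass and membrane-permeability phenotypes are per cents of healthy-nucleus cells.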", "key": {"[1]": {"conditions": "12 h, 1 µM, compound concentration 1 uM, replicate 1"}, "[2]": {"conditions": "12 h, 1 µM, compound concentration 1 uM, replicate 2"}, "[3]": {"conditions": "12 h, 10 µM, compound concentration 10 uM, replicate 1"}, "[4]": {"conditions": "12 h, 10 µM, compound concentration 10 uM, replicate 2"}, "[5]": {"conditions": "24 h, 1 µM, compound concentration 1 uM, replicate 1"}, "[6]": {"conditions": "24 h, 1 µM, compound concentration 1 uM, replicate 2"}, "[7]": {"conditions": "24 h, 10 µM, compound concentration 10 uM, replicate 1"}, "[8]": {"conditions": "24 h, 10 µM, compound concentration 10 uM, replicate 2"}}, "data": [{"smiles": "CCc1cccc(CC)c1NC(=O)c1nn(C)c2c1CCc1cnc(Nc3ccc(N4CCN(C)CC4)cc3OC)nc1-2", "values": [{"measurement": "Population Apoptotic (%)", "setting": "[1]", "result": 70, "unit": "%"}, {"measurement": "Population Fragmented Nuclei (%)", "setting": "[1]", "result": 38, "unit": "%"}, {"measurement": "Population Healthy Nuclei (%)", "setting": "[1]", "result": 7, "unit": "%"}, {"measurement": "Population Hoechst High Intensity Objects (%)", "setting": "[1]", "result": 8, "unit": "%"}, {"measurement": "Population Membrane Permeable-Phenotype (%)", "setting": "[1]", "result": 100, "unit": "%"}, {"measurement": "Population Mitochondria Different-Phenotype (%)", "setting": "[1]", "result": 75, "unit": "%"}, {"measurement": "Population Mitotic Cells (%)", "setting": "[1]", "result": 29, "unit": "%"}, {"measurement": "Population Normal (%)", "setting": "[1]", "result": 91, "unit": "%"}, {"measurement": "Population Pyknosed Nuclei (%)", "setting": "[1]", "result": 53, "unit": "%"}, {"measurement": "Population Tubulin-Different-Phenotype (%)", "setting": "[1]", "result": 100, "unit": "%"}, {"measurement": "Total Cell Count", "setting": "[1]", "result": 159}, {"measurement": "Population Apoptotic (%)", "setting": "[2]", "result": 68, "unit": "%"}, {"measurement": "Population Fragmented Nuclei (%)", "setting": "[2]", "result": 18, "unit": "%"}, {"measurement": "Population Healthy Nuclei (%)", "setting": "[2]", "result": 12, "unit": "%"}, {"measurement": "Population Hoechst High Intensity Objects (%)", "setting": "[2]", "result": 14, "unit": "%"}, {"measurement": "Population Membrane Permeable-Phenotype (%)", "setting": "[2]", "result": 77, "unit": "%"}, {"measurement": "Population Mitochondria Different-Phenotype (%)", "setting": "[2]", "result": 100, "unit": "%"}, {"measurement": "Population Mitotic Cells (%)", "setting": "[2]", "result": 31, "unit": "%"}, {"measurement": "Population Normal (%)", "setting": "[2]", "result": 85, "unit": "%"}, {"measurement": "Population Pyknosed Nuclei (%)", "setting": "[2]", "result": 68, "unit": "%"}, {"measurement": "Total Cell Count", "setting": "[2]", "result": 87}, {"measurement": "Population Apoptotic (%)", "setting": "[3]", "result": 26, "unit": "%"}, {"measurement": "Population Fragmented Nuclei (%)", "setting": "[3]", "result": 5, "unit": "%"}, {"measurement": "Population Healthy Nuclei (%)", "setting": "[3]", "result": 80, "unit": "%"}, {"measurement": "Population Hoechst High Intensity Objects (%)", "setting": "[3]", "result": 2, "unit": "%"}, {"measurement": "Population Membrane Permeable-Phenotype (%)", "setting": "[3]", "result": 35, "unit": "%"}, {"measurement": "Population Mitochondria Different-Phenotype (%)", "setting": "[3]", "result": 54, "unit": "%"}, {"measurement": "Population Mitotic Cells (%)", "setting": "[3]", "result": 73, "unit": "%"}, {"measurement": "Population Normal (%)", "setting": "[3]", "result": 97, "unit": "%"}, {"measurement": "Population Pyknosed Nuclei (%)", "setting": "[3]", "result": 14, "unit": "%"}, {"measurement": "Population Tubulin-Different-Phenotype (%)", "setting": "[3]", "result": 95, "unit": "%"}, {"measurement": "Total Cell Count", "setting": "[3]", "result": 143}, {"measurement": "Population Apoptotic (%)", "setting": "[4]", "result": 50, "unit": "%"}, {"measurement": "Population Fragmented Nuclei (%)", "setting": "[4]", "result": 8, "unit": "%"}, {"measurement": "Population Healthy Nuclei (%)", "setting": "[4]", "result": 83, "unit": "%"}, {"measurement": "Population Hoechst High Intensity Objects (%)", "setting": "[4]", "result": 18, "unit": "%"}, {"measurement": "Population Membrane Permeable-Phenotype (%)", "setting": "[4]", "result": 22, "unit": "%"}, {"measurement": "Population Mitochondria Different-Phenotype (%)", "setting": "[4]", "result": 69, "unit": "%"}, {"measurement": "Population Mitotic Cells (%)", "setting": "[4]", "result": 50, "unit": "%"}, {"measurement": "Population Normal (%)", "setting": "[4]", "result": 81, "unit": "%"}, {"measurement": "Population Pyknosed Nuclei (%)", "setting": "[4]", "result": 8, "unit": "%"}, {"measurement": "Population Tubulin-Different-Phenotype (%)", "setting": "[4]", "result": 93, "unit": "%"}, {"measurement": "Total Cell Count", "setting": "[4]", "result": 127}, {"measurement": "Population Apoptotic (%)", "setting": "[5]", "result": 94, "unit": "%"}, {"measurement": "Population Fragmented Nuclei (%)", "setting": "[5]", "result": 30, "unit": "%"}, {"measurement": "Population Healthy Nuclei (%)", "setting": "[5]", "result": 9, "unit": "%"}, {"measurement": "Population Hoechst High Intensity Objects (%)", "setting": "[5]", "result": 20, "unit": "%"}, {"measurement": "Population Membrane Permeable-Phenotype (%)", "setting": "[5]", "result": 100, "unit": "%"}, {"measurement": "Population Mitochondria Different-Phenotype (%)", "setting": "[5]", "result": 100, "unit": "%"}, {"measurement": "Population Mitotic Cells (%)", "setting": "[5]", "result": 5, "unit": "%"}, {"measurement": "Population Normal (%)", "setting": "[5]", "result": 80, "unit": "%"}, {"measurement": "Population Pyknosed Nuclei (%)", "setting": "[5]", "result": 59, "unit": "%"}, {"measurement": "Population Tubulin-Different-Phenotype (%)", "setting": "[5]", "result": 100, "unit": "%"}, {"measurement": "Total Cell Count", "setting": "[5]", "result": 169}, {"measurement": "Population Apoptotic (%)", "setting": "[6]", "result": 92, "unit": "%"}, {"measurement": "Population Fragmented Nuclei (%)", "setting": "[6]", "result": 18, "unit": "%"}, {"measurement": "Population Healthy Nuclei (%)", "setting": "[6]", "result": 17, "unit": "%"}, {"measurement": "Population Mitotic Cells (%)", "setting": "[6]", "result": 7, "unit": "%"}, {"measurement": "Population Pyknosed Nuclei (%)", "setting": "[6]", "result": 64, "unit": "%"}, {"measurement": "Total Cell Count", "setting": "[6]", "result": 84}, {"measurement": "Population Apoptotic (%)", "setting": "[7]", "result": 53, "unit": "%"}, {"measurement": "Population Fragmented Nuclei (%)", "setting": "[7]", "result": 10, "unit": "%"}, {"measurement": "Population Healthy Nuclei (%)", "setting": "[7]", "result": 71, "unit": "%"}, {"measurement": "Population Hoechst High Intensity Objects (%)", "setting": "[7]", "result": 1, "unit": "%"}, {"measurement": "Population Membrane Permeable-Phenotype (%)", "setting": "[7]", "result": 22, "unit": "%"}, {"measurement": "Population Mitochondria Different-Phenotype (%)", "setting": "[7]", "result": 73, "unit": "%"}, {"measurement": "Population Mitotic Cells (%)", "setting": "[7]", "result": 46, "unit": "%"}, {"measurement": "Population Normal (%)", "setting": "[7]", "result": 98, "unit": "%"}, {"measurement": "Population Pyknosed Nuclei (%)", "setting": "[7]", "result": 18, "unit": "%"}, {"measurement": "Population Tubulin-Different-Phenotype (%)", "setting": "[7]", "result": 92, "unit": "%"}, {"measurement": "Total Cell Count", "setting": "[7]", "result": 196}, {"measurement": "Population Apoptotic (%)", "setting": "[8]", "result": 41, "unit": "%"}, {"measurement": "Population Fragmented Nuclei (%)", "setting": "[8]", "result": 14, "unit": "%"}, {"measurement": "Population Healthy Nuclei (%)", "setting": "[8]", "result": 69, "unit": "%"}, {"measurement": "Population Hoechst High Intensity Objects (%)", "setting": "[8]", "result": 10, "unit": "%"}, {"measurement": "Population Membrane Permeable-Phenotype (%)", "setting": "[8]", "result": 21, "unit": "%"}, {"measurement": "Population Mitochondria Different-Phenotype (%)", "setting": "[8]", "result": 75, "unit": "%"}, {"measurement": "Population Mitotic Cells (%)", "setting": "[8]", "result": 58, "unit": "%"}, {"measurement": "Population Normal (%)", "setting": "[8]", "result": 89, "unit": "%"}, {"measurement": "Population Pyknosed Nuclei (%)", "setting": "[8]", "result": 16, "unit": "%"}, {"measurement": "Population Tubulin-Different-Phenotype (%)", "setting": "[8]", "result": 94, "unit": "%"}, {"measurement": "Total Cell Count", "setting": "[8]", "result": 163}]}]}
